# Measured values from ChEMBL document CHEMBL1811814, “Synthesis and evaluation of indole, pyrazole, chromone and pyrimidine based conjugates for tumor growth inhibitory activities--development of highly efficacious cytotoxic agents” (Eur J Med Chem, 2010).
# Tests used:
# Type in all cases: functional
# Design in all cases: scale not given: the % may be the effect or the level left
# MCF7 = assay: Growth inhibition of human MCF7 cells assessed tumor cell growth at 10^-5 M
# Summary of the method: (§1)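 NCI 60-human-tumor-cell-line panel screen. Each compound was tested at a single concentration of 10^-5 M, and percent growth of tumor cells was recorded for each cell line. Growth inhibition was expressed from these percent-growth values.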
# A498 = assay: Growth inhibition of human A498 cells assessed tumor cell growth at 10^-5 M; summary of the method: as §1
# [1] = Growth inhibition of human […] cells assessed tumor cell growth at 10^-5 M; summary of the method: as §1
# HOP-62 = assay: Growth inhibition of human HOP62 cells assessed tumor cell growth at 10^-5 M; summary of the method: as §1
# ACHN = assay: Growth inhibition of human ACHN cells assessed tumor cell growth at 10^-5 M; summary of the method: as §1
# SK-MEL-2 = assay: Growth inhibition of human SK-MEL-2 cells assessed tumor cell growth at 10^-5 M; summary of the method: as §1
# EKVX = assay: Growth inhibition of human EKVX cells assessed tumor cell growth at 10^-5 M; summary of the method: as §1
# SF-295 = assay: Growth inhibition of human SF295 cells assessed tumor cell growth at 10^-5 M; summary of the method: as §1
# SNB-75 = assay: Growth inhibition of human SNB75 cells assessed tumor cell growth at 10^-5 M
# Summary of the method: (§2)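 Single-dose screen at 10^-5 M across the 60 human tumor cell line panel, run to NCI standards. The value is the percent growth of each cell line in the presence of compound. Compounds active at this dose moved on to five-concentration testing (10^-4 to 10^-8 M).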
# MOLT-4 = assay: Growth inhibition of human MOLT4 cells assessed tumor cell growth at 10^-5 M; summary of the method: as §1
# NCI-H460 = assay: Growth inhibition of human NCI-H460 cells assessed tumor cell growth at 10^-5 M; summary of the method: as §1
# NCI-H23 = assay: Growth inhibition of human NCI-H23 cells assessed tumor cell growth at 10^-5 M; summary of the method: as §1
# SW-620 = assay: Growth inhibition of human SW620 cells assessed tumor cell growth at 10^-5 M; summary of the method: as §2
# MDA-MB-435 = assay: Growth inhibition of human MDA-MB-435 cells assessed tumor cell growth at 10^-5 M; summary of the method: as §1
# CAKI-1 = assay: Growth inhibition of human Caki1 cells assessed tumor cell growth at 10^-5 M; summary of the method: as §1
# SN12C = assay: Growth inhibition of human SN12C cells assessed tumor cell growth at 10^-5 M; summary of the method: as §1
# HT-29 = assay: Growth inhibition of human HT-29 cells assessed tumor cell growth at 10^-5 M; summary of the method: as §1
# HL-60(TB) = assay: Growth inhibition of human HL-60(TB) cells assessed tumor cell growth at 10^-5 M
# Summary of the method: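 HL-60(TB), part of the 60-line panel, tested at a single concentration of 10^-5 M. The read-out is percent tumor cell growth relative to untreated growth.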
# [2] = Growth inhibition of human Hs 578T cells assessed tumor cell growth at 10^-5 M; summary of the method: as §1
# TK-10 = assay: Growth inhibition of human TK10 cells assessed tumor cell growth at 10^-5 M; summary of the method: as §2
# DU-145 = assay: Growth inhibition of human DU145 cells assessed tumor cell growth at 10^-5 M; summary of the method: as §1
# K562 = assay: Growth inhibition of human K562 cells assessed tumor cell growth at 10^-5 M; summary of the method: as §1
# NCI-H322M = assay: Growth inhibition of human NCI-H322M cells assessed tumor cell growth at 10^-5 M; summary of the method: as §1
# HCT-116 = assay: Growth inhibition of human HCT116 cells assessed tumor cell growth at 10^-5 M; summary of the method: as §1
# RXF 393 = assay: Growth inhibition of human RXF393 cells assessed tumor cell growth at 10^-5 M; summary of the method: as §1
# OVCAR-5 = assay: Growth inhibition of human OVCAR5 cells assessed tumor cell growth at 10^-5 M; summary of the method: as §1
# 786-0 = assay: Growth inhibition of human 786-0 cells assessed tumor cell growth at 10^-5 M; summary of the method: as §1
# UACC-62 = assay: Growth inhibition of human UACC62 cells assessed tumor cell growth at 10^-5 M; summary of the method: as §2
# UO-31 = assay: Growth inhibition of human UO31 cells assessed tumor cell growth at 10^-5 M; summary of the method: as §2
# MDA-MB-231 = assay: Growth inhibition of human MDA-MB-231 cells assessed tumor cell growth at 10^-5 M; summary of the method: as §1
# Malme-3M = assay: Growth inhibition of human MALME-3M cells assessed tumor cell growth at 10^-5 M; summary of the method: as §1
# UACC-257 = assay: Growth inhibition of human UACC257 cells assessed tumor cell growth at 10^-5 M; summary of the method: as §2
# HCT-15 = assay: Growth inhibition of human HCT15 cells assessed tumor cell growth at 10^-5 M; summary of the method: as §1
# M14 = assay: Growth inhibition of human M14 cells assessed tumor cell growth at 10^-5 M; summary of the method: as §1
# SNB-19 = assay: Growth inhibition of human SNB19 cells assessed tumor cell growth at 10^-5 M; summary of the method: as §2
# OVCAR-3 = assay: Growth inhibition of human OVCAR3 cells assessed tumor cell growth at 10^-5 M; summary of the method: as §1
# U-251 = assay: Growth inhibition of human U251 cells assessed tumor cell growth at 10^-5 M; summary of the method: as §2
# LOX IMVI = assay: Growth inhibition of human LOXIMVI cells assessed tumor cell growth at 10^-5 M; summary of the method: as §1
# BT-549 = assay: Growth inhibition of human BT549 cells assessed tumor cell growth at 10^-5 M; summary of the method: as §1
# KM12 = assay: Growth inhibition of human KM12 cells assessed tumor cell growth at 10^-5 M; summary of the method: as §1
# NCI/ADR-RES = assay: Growth inhibition of human NCI/ADR-RES cells assessed tumor cell growth at 10^-5 M; summary of the method: as §1
# CCRF-CEM = assay: Growth inhibition of human CCRF-CEM cells assessed tumor cell growth at 10^-5 M; summary of the method: as §1
# COLO 205 = assay: Growth inhibition of human COLO205 cells assessed tumor cell growth at 10^-5 M; summary of the method: as §1
# NCI-H226 = assay: Growth inhibition of human NCI-H226 cells assessed tumor cell growth at 10^-5 M; summary of the method: as §1
# T47D = assay: Growth inhibition of human T47D cells assessed tumor cell growth at 10^-5 M; summary of the method: as §2
# SF-539 = assay: Growth inhibition of human SF539 cells assessed tumor cell growth at 10^-5 M; summary of the method: as §1
# NCI-H522 = assay: Growth inhibition of human NCI-H522 cells assessed tumor cell growth at 10^-5 M; summary of the method: as §1
# SK-OV-3 = assay: Growth inhibition of human SKOV3 cells assessed tumor cell growth at 10^-5 M; summary of the method: as §1
# SF-268 = assay: Growth inhibition of human SF268 cells assessed tumor cell growth at 10^-5 M; summary of the method: as §1
# OVCAR-4 = assay: Growth inhibition of human OVCAR4 cells assessed tumor cell growth at 10^-5 M; summary of the method: as §1
# SK-MEL-28 = assay: Growth inhibition of human SK-MEL-28 cells assessed tumor cell growth at 10^-5 M; summary of the method: as §1
# MDA-MB-468 = assay: Growth inhibition of human MDA-MB-468 cells assessed tumor cell growth at 10^-5 M; summary of the method: as §1
# HCC 2998 = assay: Growth inhibition of human HCC2998 cells assessed tumor cell growth at 10^-5 M; summary of the method: as §1
# SK-MEL-5 = assay: Growth inhibition of human SK-MEL-5 cells assessed tumor cell growth at 10^-5 M; summary of the method: as §1
# OVCAR-8 = assay: Growth inhibition of human OVCAR8 cells assessed tumor cell growth at 10^-5 M; summary of the method: as §1
# A549 = assay: Growth inhibition of human A549 cells assessed tumor cell growth at 10^-5 M; summary of the method: as §1
# HOP-92 = assay: Growth inhibition of human HOP92 cells assessed tumor cell growth at 10^-5 M; summary of the method: as §1
smiles,measurement,setting,value
CC1=NN(c2cccc(Cl)c2)C(=O)/C1=C\c1cn(S(=O)(=O)c2ccc(C)cc2)c2ccccc12,Activity,MCF7,113.07%
same,Activity,A498,117.06%
same,Activity,[1],113.1%
same,Activity,HOP-62,62.28%
same,Activity,ACHN,97.51%
same,Activity,SK-MEL-2,113.68%
same,Activity,EKVX,97.98%
same,Activity,SF-295,114.23%
same,Activity,SNB-75,89.33%
same,Activity,MOLT-4,173.14%
same,Activity,NCI-H460,119.39%
same,Activity,NCI-H23,83.92%
same,Activity,SW-620,98.36%
same,Activity,MDA-MB-435,105.48%
same,Activity,CAKI-1,87.81%
same,Activity,SN12C,97.46%
same,Activity,HT-29,122.1%
same,Activity,HL-60(TB),114.07%
same,Activity,[2],115.57%
same,Activity,TK-10,166.55%
same,Activity,DU-145,114.18%
same,Activity,K562,138.24%
same,Activity,NCI-H322M,105.18%
same,Activity,HCT-116,88.23%
same,Activity,RXF 393,137.02%
same,Activity,OVCAR-5,88.09%
same,Activity,786-0,94.95%
same,Activity,UACC-62,86.46%
same,Activity,UO-31,78.22%
same,Activity,MDA-MB-231,85.37%
same,Activity,Malme-3M,114.11%
same,Activity,UACC-257,114.55%
same,Activity,HCT-15,105.27%
same,Activity,M14,82.05%
same,Activity,SNB-19,114.11%
same,Activity,OVCAR-3,110.25%
same,Activity,U-251,102.73%
same,Activity,LOX IMVI,97.36%
same,Activity,BT-549,111.59%
same,Activity,KM12,109.5%
same,Activity,NCI/ADR-RES,85.11%
same,Activity,CCRF-CEM,134.54%
same,Activity,COLO 205,142.35%
same,Activity,NCI-H226,79.93%
same,Activity,T47D,91.46%
same,Activity,SF-539,114%
same,Activity,NCI-H522,107.2%
same,Activity,SK-OV-3,105.37%
same,Activity,SF-268,103.69%
same,Activity,OVCAR-4,103.09%
same,Activity,SK-MEL-28,125.16%
same,Activity,MDA-MB-468,118.75%
same,Activity,HCC 2998,88.49%
same,Activity,SK-MEL-5,105.66%
same,Activity,OVCAR-8,107.68%
same,Activity,A549,108.98%
CC1=NN(c2cccc(Cl)c2)C(=O)/C1=C\c1c[nH]c2ccccc12,Activity,MCF7,76.22%
same,Activity,A498,100.75%
same,Activity,[1],103.27%
same,Activity,HOP-62,83.26%
same,Activity,ACHN,84.34%
same,Activity,SK-MEL-2,120.43%
same,Activity,EKVX,79.28%
same,Activity,SF-295,116.2%
same,Activity,SNB-75,91.42%
same,Activity,MOLT-4,159.76%
same,Activity,NCI-H460,109.9%
same,Activity,NCI-H23,117.91%
same,Activity,MDA-MB-435,108.89%
same,Activity,CAKI-1,155.88%
same,Activity,SN12C,200.78%
same,Activity,HT-29,114.3%
same,Activity,HL-60(TB),124.41%
same,Activity,DU-145,121.25%
same,Activity,K562,128.85%
same,Activity,NCI-H322M,106.34%
same,Activity,HCT-116,101.89%
same,Activity,RXF 393,99.54%
same,Activity,OVCAR-5,98.5%
same,Activity,786-0,98.46%
same,Activity,UACC-62,83.26%
same,Activity,UO-31,88.75%
same,Activity,MDA-MB-231,72.74%
same,Activity,Malme-3M,114.52%
same,Activity,UACC-257,122.98%
same,Activity,HCT-15,103.61%
same,Activity,M14,99.91%
same,Activity,SNB-19,111.33%
same,Activity,OVCAR-3,105.19%
same,Activity,U-251,103.49%
same,Activity,LOX IMVI,99.88%
same,Activity,BT-549,117.3%
same,Activity,KM12,106.96%
same,Activity,NCI/ADR-RES,101.48%
same,Activity,CCRF-CEM,142.91%
same,Activity,COLO 205,122.84%
same,Activity,NCI-H226,76.77%
same,Activity,T47D,83.89%
same,Activity,SF-539,100.44%
same,Activity,SK-OV-3,99.61%
same,Activity,SF-268,107.91%
same,Activity,OVCAR-4,104.32%
same,Activity,MDA-MB-468,104.9%
same,Activity,HCC 2998,88.48%
same,Activity,SK-MEL-5,102.28%
same,Activity,HOP-92,72.8%
same,Activity,OVCAR-8,107.69%
same,Activity,A549,109.06%
